What was measured:
[1] = biological target: T1, Dual specificity protein kinase CLK1 (Homo sapiens, UniProt P49759); assay: Inhibition of recombinant human GST-tagged Clk1 expressed in Escherichia coli at 100 nM using RS repeat substrate peptide after 15 mins in presence of [gamma-32]-ATP
Target sequence in this assay (P49759 whole entry, looked up): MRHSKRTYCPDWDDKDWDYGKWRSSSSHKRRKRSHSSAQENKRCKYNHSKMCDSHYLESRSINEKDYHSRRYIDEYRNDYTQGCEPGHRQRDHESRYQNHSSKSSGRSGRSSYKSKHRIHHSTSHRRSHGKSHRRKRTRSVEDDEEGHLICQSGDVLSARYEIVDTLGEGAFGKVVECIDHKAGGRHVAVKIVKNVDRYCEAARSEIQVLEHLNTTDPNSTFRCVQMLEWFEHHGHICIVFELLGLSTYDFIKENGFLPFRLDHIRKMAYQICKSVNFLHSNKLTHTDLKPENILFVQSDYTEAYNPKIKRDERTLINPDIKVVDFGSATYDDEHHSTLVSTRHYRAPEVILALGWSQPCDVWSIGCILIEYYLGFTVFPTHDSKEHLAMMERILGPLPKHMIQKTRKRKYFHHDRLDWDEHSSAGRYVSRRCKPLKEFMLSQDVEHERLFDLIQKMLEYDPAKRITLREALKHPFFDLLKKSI

[2] = biological target: T1, Dual specificity protein kinase CLK1; assay: Inhibition of recombinant human GST-tagged Clk1 expressed in Escherichia coli using RS repeat substrate peptide after 15 mins in presence of [gamma-32]-ATP
Target sequence in this assay (P49759 whole entry): as the sequence (P49759 whole entry, looked up) above

[3] = system: MDA-MB-231; assay: Cytotoxicity against human MDA-MB-231 cells assessed as growth inhibition after 5 days by MTT assay; assay type: functional; details: MDA-MB-231, 120 h
Procedure, shortened: (§1)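 They were seeded at 5000 cells per well onto compound or DMSO (0.2% final). Plates were kept 5 days at 37 °C in 5% CO2 with no medium change, then read by MTT.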

[4] = system: T47D; assay: Cytotoxicity against human T47D cells assessed as growth inhibition after 5 days by MTT assay; assay type: functional; details: 120 h; procedure, shortened: as §1
[5] = system: T-24; assay: Cytotoxicity against human T24 cells assessed as growth inhibition after 5 days by MTT assay; assay type: functional; details: T-24, 120 h; procedure, shortened: as §1

SMILES	inhibition [1]	IC50 [2]	further results
C=CCNC(=O)c1cc2cc(OC)ccc2s1	37%	–	–
COc1ccc2sc(C(=O)NCc3ccccn3)cc2c1	0%	–	–
COc1cccc(CNC(=O)c2cc3cc(OC)ccc3s2)c1	13.4%	–	–
COc1ccc2sc(C(=O)NCc3ccccc3F)cc2c1	23.2%	–	–
COc1ccc2sc(C(=O)NCCc3ccccc3)cc2c1	50.7%	0.107 µM	–
COc1ccc2sc(C(=O)Nc3ccccc3)cc2c1	0.54%	–	–
COc1ccc2sc(C(=O)NCC(=O)O)cc2c1	0.5%	–	–
COc1ccc2sc(C(=O)N(C)Cc3cccnc3)cc2c1	51%	0.0816 µM	GI50 [3]: 25.7 µM; GI50 [4]: 25.4 µM; GI50 [5]: 12.5 µM
COc1ccc2sc(C(=O)NCc3ccccc3)cc2c1	59.4%	0.084 µM	–
